Here are results for 4 compounds from publication PMC6272120 (Cancer Science, 2018).

A value given as a limit tells only on which side of the number the result lay.

For data set [1], the system named is E‐cadherin, N‐cadherin, vimentin in 786‐O and ACHN cells. Put plainly: Western blot of EMT‐related proteins. The class given is cell-based, human. In general terms: A western blot detects proteins with antibodies after separation by electrophoresis.
Data set [2] has as its system 786‐O and ACHN cells. Put plainly: Wound healing and transwell migration assay. The class given is cell-based, human. The gist of the method:
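Transwell, 8-μm pores: 1 × 10⁴ cells (migration) or 2 × 10⁴ on Matrigel (invasion) in serum-free medium with treatment above complete medium at matching concentration, 24 h. Cells fixed 4% paraformaldehyde, stained .1% crystal violet, counted in 4 random fields. Mean ± SD, 3 experiments.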

In data set [3] the test system is lung metastasis of 786‐O cells. The experiment in a line: Metastatic tumor model, luciferase‐tagged 786‐O cells via tail veins. The class given is in vivo, nude mice. The following applies: vs control. The gist of the method: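 Male nude mice, 5 weeks old, 19-22 g, received luciferase-tagged 786-O cells by tail vein, then two groups. Dosing was intraperitoneal DMSO (control) or test compound 20 mg/kg every 3 days. At day 30: D-luciferin 150 mg/kg i.p., 10 min wait, chloral hydrate anaesthesia, then bioluminescence imaging. Lung tumours harvested and H&E-stained.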

Data set [4] concerns AMPK/mTOR signaling pathway in 786‐O and ACHN cells. Put plainly: Western blot of AMPK/mTOR signaling pathway. The class given is cell-based, human. The settings on record: 0, 20, 40, 60 μmol/L TQ, 24 hours. The gist of the method:
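786-O and ACHN cells exposed 24 h to test compound at 0, 20, 40, 60 μmol/L. RIPA lysis with protease/phosphatase inhibitors and PMSF; BCA-normalised; 10%-15% SDS-PAGE, PVDF, 10% milk block. Probed overnight at 4°C for AMPK, p-AMPK (Thr172), mTOR, p-mTOR (Ser2448), p-S6K (Thr389), LC3; secondary 1 h; ECL. Mean ± SD, 3 independent experiments.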

The subject of another data set is ACHN cells. The experiment in a line: Cell viability assay. The class given is cell-based. The settings on record: Homo sapiens. The gist of the method: (§1)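 Cells in RPMI-1640 with 10% FBS, seeded 5 × 10³/well, left overnight. Medium then replaced with test compound at 0, 10, 20, 40, 60, 80 and 100 μmol/L for 24 or 48 h. CCK8 added for 4 h at 37°C; OD read at 490 nm. Mean ± SD of 3 independent experiments.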

A further data set concerns 786‐O xenograft tumors. Put plainly: Subcutaneous 786‐O xenograft tumor model. The class given is in vivo, nude mice. The procedure, abridged: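 Male nude mice, 5 weeks old, 19-22 g, given 1 × 10⁶ 786-O cells s.c. with Matrigel in the right flank. At 100-150 mm³, randomised 5 per group: intraperitoneal DMSO or test compound 20 mg/kg every 3 days. Volume ((length × width²) × .5) and body weight recorded every 3 days. Tumours excised and weighed after 30 days. Mean ± SD.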

In data set [5] the test system is 786‐O and ACHN cells. Put plainly: Transwell invasion assay. The class given is cell-based, human. The settings on record: 0, 20, 40, 60 μmol/L TQ.
For data set [6], the system named is HK‐2 normal renal tubular epithelial cells. The experiment in a line: Cell viability assay. The following applies: HK‐2, low doses of TQ (less than 60 μmol/L). The class given is cell-based, human.
The test system of a further data set is 786‐O cells. The experiment in a line: Cell viability assay. The following applies: Homo sapiens. The class given is cell-based. The gist of the method:
as §1

Data set [7] concerns LC3 in 786‐O and ACHN cells. Put plainly: Autophagy detection. The class given is cell-based, human. The procedure, abridged:
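786-O and ACHN cells pretreated 4 h with AMPK inhibitor (50 μmol/L), then 40 μmol/L test compound 24 h. RIPA lysis with protease/phosphatase inhibitors and PMSF on ice; BCA-normalised; 10%-15% SDS-PAGE, PVDF, 10% milk block 2 h RT; anti-LC3-I/II overnight 4°C, secondary 1 h; ECL detection. Mean ± SD of 3 independent experiments.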

The test system of the next data set is RCC cells. Put plainly: Comparison of TQ with everolimus. The class given is cell-based, human. The following applies: Figure S3.
[8] abbreviates: 3‐MA 5 mmol/L with TQ 40 μmol/L.
The mark [9] stands for this setting: TQ 20 mg/kg intraperitoneal every 3 days, 30 days.
Setting [10] is: compound C 50 μmol/L pretreatment 4 hours, then TQ 40 μmol/L 24 hours.

Take `Cn1cnc(N)c2ncnc1-2` [3‐MA, 3‐methyladenine]: the “effect on TQ‐induced MET” value in data set [1] (setting [8]) is reported as “abate TQ‐induced MET”. Further, the “effect on anti‐migratory ability of TQ” value in the data set with 786‐O and ACHN cells [2] (setting [8]) is recorded as “remarkably attenuated”.
Regarding `CC1=CC(=O)C(C(C)C)=CC1=O` [TQ, 2‐methyl‐5‐isopropyl‐1,4‐benzoquinone], the “lung metastasis (bioluminescence)” value in [3] (setting [9]) is recorded as “significantly inhibited lung metastasis”. The “number of metastatic nodules in the lungs (H&E)” value in [3] (TQ 20 mg/kg) is “significant decrease in the number of metastatic nodules”. For the same compound, the “expression of p‐AMPK” value in [4] was “elevated”. The “expressions of p‐mTOR and p‐S6K” value in data set [4] was “reduced”. Besides, the half-inhibitory concentration (IC50) was found to be 72 µM in the data set on ACHN cells (24 h, read-out: IC50 value, inhibition on cell growth) and 55 µM with 786‐O cells (786-0, 24 h, read-out: IC50 value, inhibition on cell growth). Also, the inhibition at 40 µM with ACHN cells (read-out: inhibitory rate of cell proliferation) is less than 20%; in the data set with 786‐O cells (786-0, read-out: inhibitory rate of cell proliferation), less than 20%. Besides, the “expression of EMT markers” value in [1] (different concentrations for 24 hours or 40 μmol/L for different times) is recorded as “upregulated epithelial markers (E‐cadherin), while downregulating mesenchymal markers (N‐cadherin, vimentin)”. Besides, the cancer cell migration result in the data set on 786‐O and ACHN cells [2] (wound healing 40 μmol/L, transwell 0, 20, 40, 60 μmol/L, 24 hours) is “attenuated cancer cell migration in a time‐dependent and concentration‐dependent manner”. The “tumor growth / tumor weight vs control” value with 786‐O xenograft tumors (setting [9]) is reported as “TQ inhibited RCC cell growth in vivo”. Further, in the data set on 786‐O xenograft tumors (immunohistochemistry and western blot, TQ 20 mg/kg), the “expression of E‐cadherin and N‐cadherin in xenograft tumors” value is “increased expression of E‐cadherin and decreased expression of N‐cadherin”. The “number of invaded cells” value in the data set on 786‐O and ACHN cells [5] is reported as “number of invaded cells decreased with the increase of TQ concentration”. For the same compound, in data set [6], the “effect on cell growth of normal cells” value is “no significant decrease in cell growth”. The “LC3 puncta (autophagosomes and autolysosomes)” value in data set [7] (40 μmol/L TQ, 24 hours, vs control group) was “number of both yellow and red puncta increased dramatically”. In addition, the “LC3‐II expression” value in [7] (western blot, different concentrations of TQ) is given as “upregulate LC3‐II in a concentration‐dependent manner”.
As for `c1cc(-c2cnn3cc(-c4ccc(OCCN5CCCCC5)cc4)cnc23)ccn1` [compound C], the “effect on TQ‐induced MET” value in data set [1] (setting [10]) is “weakened TQ‐induced MET”. In addition, the “effect on TQ anti‐migratory and anti‐invasive effects (transwell)” value in the data set on 786‐O and ACHN cells [2] (setting [10]) is “attenuated the migratory and invasive capacities of autophagy induced by TQ”. The “effect on TQ‐induced LC3” value in [7] (setting [10]) is “effects of TQ on LC3 could be receded”.
For the compound `CO[C@H]1C[C@@H]2CC[C@@H](C)[C@@](O)(O2)C(=O)C(=O)N2CCCC[C@H]2C(=O)O[C@H]([C@H](C)C[C@@H]2CC[C@@H](OCCO)[C@H](OC)C2)CC(=O)[C@H](C)/C=C(\C)[C@@H](O)[C@@H](OC)C(=O)[C@H](C)C[C@H](C)/C=C/C=C/C=C/1C` [everolimus], the “inhibiting migration and invasion, inducing autophagy and MET, compared with TQ” value in the data set on RCC cells is “significantly more potent than TQ”.

A word on the IC50: it is the concentration that gives 50% inhibition.
